Measurements collected from several papers.
Compare with care: the assays were run in different laboratories.
Medium: plasma

Structure (SMILES) | species | route | dose | bioavailability
COc1ccc(N(Cc2csc(-c3ccccc3)n2)C(=O)CCCCCC(=O)NO)cc1 | female Sprague-Dawley rat | oral | – | 10.3%
CCCCC(=O)Nc1ccc(-c2ccc3ncn(CCC)c(=O)c3c2)cn1 | male rat | oral | 10 mg/kg | 21.1%
Cc1cc(S(=O)(=O)NC2CC(N3CCN(CC4CCN(c5ccc6c(c5F)n(C)c(=O)n6C5CCC(=O)NC5=O)CC4)CC3)C2)ccc1Nc1ncc(C(F)(F)F)c(N2CCCC(C)(O)C2)n1 (stereo not shown) | rat | oral | 10 mg/kg | 1%
COc1nc(-c2cccc(-c3ccccc3)c2C)ccc1CNCCNC(=O)CCCCCCCCCCC(=O)N1CCN(CCNC(=O)c2cc3c(=O)n4cccc(C)c4nc3n(CCc3cccs3)c2=N)CC1 | male Sprague-Dawley rat | intraperitoneal | 4 mg/kg | 74.8%
O=C1CCC(N2Cc3cc(C4CCN(Cc5ccccc5)CC4)ccc3C2=O)C(=O)N1 (stereo not shown) | male Sprague-Dawley rat | oral | 3 mg/kg | 36.2%
COc1cc(-c2cc(C(C)=O)n3ccccc23)c(OC)cc1Cn1ccnc1 | male Sprague-Dawley rat | oral | 5 mg/kg | 50.3%
Cc1cc(S(=O)(=O)N[C@H]2CC[C@H](CN3CCN(c4cccc(NC5CCC(=O)NC5=O)c4)CC3)CC2)ccc1Nc1ncc(C(F)(F)F)c(N2CCC[C@](C)(O)C2)n1 (stereo partly shown) | rat | oral | 10 mg/kg | 13%
CC(C)C[C@H](NC(=O)NCc1cn(-c2ccccc2C(=O)OCn2cc(F)c(=O)[nH]c2=O)nn1)C(=O)NO | male Sprague-Dawley rat | oral | 50 mg/kg | ~0.64%
Cc1cc(S(=O)(=O)N[C@H]2CC[C@H](CN3CCN(c4ccc(C5CCC(=O)NC5=O)c(Cl)c4)CC3)CC2)ccc1Nc1ncc(C(F)(F)F)c(N2CCC[C@](C)(O)C2)n1 (stereo partly shown) | rat | oral | 10 mg/kg | 25%
C[C@H]1Oc2cc(cnc2N)-c2c(nn(C)c2C#N)CN(C)C(=O)c2ccc(F)cc21 | Sprague-Dawley rat | oral | – | 8.6%
